Source: ChEMBL document CHEMBL3596136, “Design, synthesis and biological evaluation of paralleled Aza resveratrol-chalcone compounds as potential anti-inflammatory agents for the treatment of acute lung injury” (Bioorg Med Chem Lett, 2015)
Calls of active or inactive are those of the source. The calls are words filed in the database; no cut-off is given here.

How the values were obtained:
RAW264.7 [1] = assay: Anti-inflammatory activity in mouse RAW264.7 cells assessed as inhibition of LPS-induced TNFalpha production at 10 mM pre-incubated for 10 mins before LPS stimulation for 24 hrs by ELISA method; assay type: functional, cell-based; conditions: in the assay text read “pre-incubated for 30 mins” for “pre-incubated for 10 mins”
Summary of the method: (§1)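 RAW 264.7 macrophages pretreated with compound for 30 min, then stimulated with LPS for 24 h. TNF-α and IL-6 in culture medium measured by ELISA and normalized to total protein. Expressed as percent of LPS group; mean ± SEM of 3 independent experiments.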

RAW264.7 [2] = assay: Anti-inflammatory activity in mouse RAW264.7 cells assessed as inhibition of LPS-induced IL6 production at 10 mM pre-incubated for 10 mins before LPS stimulation for 24 hrs by ELISA method; assay type: functional, cell-based; conditions: in the assay text read “pre-incubated for 30 mins” for “pre-incubated for 10 mins”; summary of the method: as §1
[3] = Toxicity against human HL7702 cells assessed as reduction in cell survival at 10 uM incubated for 24 hrs by MTT assay; assay type: cell-based; conditions: l02, 24 h
Summary of the method: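 HL-7702 normal hepatic cells treated at 10 µM for 24 h. Viability measured by MTT.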

RAW264.7 [4] = assay: Anti-inflammatory activity in mouse RAW264.7 cells assessed as inhibition of LPS-induced IL6 production pre-incubated for 30 mins before LPS stimulation for 24 hrs by ELISA method
RAW264.7 [5] = assay: Anti-inflammatory activity in mouse RAW264.7 cells assessed as inhibition of LPS-induced IL6 production pre-incubated for 10 mins before LPS stimulation for 24 hrs by ELISA method; assay type: functional, cell-based; conditions: in the assay text read “pre-incubated for 30 mins” for “pre-incubated for 10 mins”
Summary of the method: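 RAW 264.7 macrophages pretreated for 30 min at 1, 2.5, 5 and 10 µM, then given LPS (0.5 µg/mL) for 24 h. IL-6 in medium measured by ELISA, normalized to total protein, and expressed as percent of LPS. Concentration-response used for IC50; 3 independent experiments.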

Mus musculus [6] = assay: Anti-inflammatory activity in C57BL/6 mouse model of LPS-induced acute lung injury assessed as reduction in serum TNFalpha level at 20 mg/kg for 1 week dosed before LPS instillation for 6 hrs; assay type: functional, organism-based
Summary of the method: (§2)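 LPS-induced ALI in mice. Pretreatment at 20 mg/kg for one week, then intratracheal LPS (5 mg/kg). Animals killed 6 h later. BALF and serum collected and TNF-α measured in each.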

Mus musculus [7] = assay: Anti-inflammatory activity in C57BL/6 mouse model of LPS-induced acute lung injury assessed as reduction in lung CD68-stained macrophages level at 20 mg/kg for 1 week dosed before LPS instillation for 6 hrs by immunohistochemistry method; assay type: functional, organism-based
Summary of the method: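 Lung sections from mice killed 6 h after intratracheal LPS, with or without pretreatment. Macrophages detected by immunohistochemistry for the marker CD68.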

Mus musculus [8] = assay: Anti-inflammatory activity in C57BL/6 mouse model of LPS-induced acute lung injury assessed as reduction in TNFalpha level in bronchoalveolar lavage fluid at 20 mg/kg for 1 week dosed before LPS instillation for 6 hrs; assay type: functional, organism-based; summary of the method: as §2
Mus musculus [9] = organism: Mus musculus; assay: Anti-inflammatory activity in C57BL/6 mouse model of LPS-induced acute lung injury assessed as reduction in lung airspace inflammation […] by hematoxylin and eosin staining method; assay type: functional, organism-based
Summary of the method: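 Lung tissue taken 6 h after tracheal LPS instillation (5 mg/kg) in mice given or not given treatment. Sections stained with hematoxylin and eosin and examined by light microscopy for inflammatory cell infiltration, interstitial edema and alveolar septal thickening.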

Mus musculus [10] = assay: Anti-inflammatory activity in C57BL/6 mouse model of LPS-induced acute lung injury assessed as reduction in protein level in bronchoalveolar lavage fluid at 20 mg/kg for 1 week dosed before LPS instillation for 6 hrs by BCA protein assay; assay type: functional, organism-based
Summary of the method: (§3)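 ALI model in mice: one-week pretreatment at 20 mg/kg, then intratracheal LPS instillation (5 mg/kg). After 6 h, animals anaesthetized and killed. Lung wet/dry weight ratio determined. Total cell count and total protein concentration measured in bronchoalveolar lavage fluid.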

BEAS-2B [11] = assay: Anti-inflammatory activity in human BEAS2B cells assessed as LPS-induced TNFalpha mRNA expression incubated for 6 hrs by RT-qPCR method; assay type: functional, cell-based
Summary of the method: (§4)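 Beas-2B cells exposed to LPS (1.0 µg/mL) for 6 h, with or without compound. IL-1β, IL-6, IL-33 and TNF-α mRNA quantified by RT-qPCR. Results expressed as percent of LPS control.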

Mus musculus [12] = assay: Anti-inflammatory activity in C57BL/6 mouse model of LPS-induced acute lung injury assessed as reduction in total cel count at 20 mg/kg for 1 week dosed before LPS instillation for 6 hrs; assay type: functional, organism-based; summary of the method: as §3
BEAS-2B [13] = assay: Anti-inflammatory activity in human BEAS2B cells assessed as LPS-induced IL33 mRNA expression incubated for 6 hrs by RT-qPCR method; assay type: functional, cell-based; summary of the method: as §4
BEAS-2B [14] = assay: Anti-inflammatory activity in human BEAS2B cells assessed as LPS-induced IL-1beta mRNA expression incubated for 6 hrs by RT-qPCR method; assay type: functional, cell-based; summary of the method: as §4
Mus musculus [15] = assay: Anti-inflammatory activity in C57BL/6 mouse model of LPS-induced acute lung injury assessed as reduction in lung wet/dryweight ratio at 20 mg/kg for 1 week dosed before LPS instillation for 6 hrs; assay type: functional, organism-based; summary of the method: as §3
BEAS-2B [16] = assay: Anti-inflammatory activity in human BEAS2B cells assessed as LPS-induced IL6 mRNA expression incubated for 6 hrs by RT-qPCR method; assay type: functional, cell-based; summary of the method: as §4

Q: Which inhibition (RAW264.7 [1]) does the source give for `COc1ccc(C(=O)/C=C/c2ccc(C(F)(F)F)cc2)cc1/N=C/c1cccc(OC)c1O` here?
A: Active

Q: And the inhibition (RAW264.7 [2])?
A: Active

Q: For `COc1ccc(C(=O)/C=C/c2cc(OC)c(OC)c(OC)c2)cc1/N=C/c1ccc(O)c(Br)c1`, which inhibition (RAW264.7 [1]) is on record?
A: Active

Q: And the inhibition (RAW264.7 [2])?
A: Active

Q: And the Activity [3]?
A: Non-toxic

Q: What about the IC50 (RAW264.7 [4]) of the same molecule?
A: 3.6 µM

Q: What about the inhibition (RAW264.7 [5]) of the same molecule?
A: Dose-dependent effect

Q: Which results are given for `COc1ccc(C(=O)/C=C/c2cc(OC)c(OC)c(OC)c2)cc1/N=C/c1ccccc1O`?
A: inhibition (RAW264.7 [2]): Active; Activity [3]: Non-toxic; IC50 (RAW264.7 [4]): 3.6 µM; inhibition (RAW264.7 [5]): Dose-dependent effect

Q: Which inhibition (RAW264.7 [1]) does the source give for `COc1ccc(C(=O)/C=C/c2cccc(Br)c2)cc1/N=C/c1cccc(OC)c1O` here?
A: Active

Q: What about the inhibition (RAW264.7 [2]) of the same molecule?
A: Active

Q: With `COc1ccc(C(=O)/C=C/c2ccc3ccccc3c2)cc1/N=C/c1cccc(OC)c1O` as the molecule, how does the inhibition (RAW264.7 [2]) read?
A: Active

Q: Which inhibition (RAW264.7 [2]) does the source give for `COc1ccc(C(=O)/C=C/c2cc(OC)c(OC)c(OC)c2)cc1/N=C/c1cc2c(cc1Br)OCO2` here?
A: Active

Q: For `COc1ccc(C(=O)/C=C/c2ccc(OC)c(OC)c2)cc1/N=C/c1cccc(OC)c1O`, which inhibition (RAW264.7 [2]) is on record?
A: Active

Q: Which inhibition (RAW264.7 [2]) does the source give for `COc1ccc(Br)c(/C=N/c2cc(C(=O)/C=C/c3cc(OC)c(OC)c(OC)c3)ccc2OC)c1` here?
A: Active

Q: For `COc1ccc(C(=O)/C=C/c2ccc(Br)cc2)cc1/N=C/c1cccc(OC)c1O`, which inhibition (RAW264.7 [1]) is on record?
A: Active

Q: And the inhibition (RAW264.7 [2])?
A: Active

Q: For `COc1cc(OC)c(/C=C/C(=O)c2ccc(OC)c(/N=C/c3cccc(OC)c3O)c2)c(OC)c1`, which inhibition (RAW264.7 [2]) is on record?
A: Active

Q: For `COc1ccc(C(=O)/C=C/c2ccccc2Br)cc1/N=C/c1cccc(OC)c1O`, which inhibition (RAW264.7 [1]) is on record?
A: Active

Q: What about the inhibition (RAW264.7 [2]) of the same molecule?
A: Active

Q: For `COc1ccc(C(=O)/C=C/c2cc(OC)c(OC)c(OC)c2)cc1/N=C/c1ccc(Cl)cc1Cl`, which inhibition (RAW264.7 [2]) is on record?
A: Active

Q: What does the source list for `Oc1ccc(/C=C/c2cc(O)cc(O)c2)cc1`?
A: inhibition (RAW264.7 [1]): Active; inhibition (RAW264.7 [2]): Active; inhibition (Mus musculus [6]): Active; inhibition (Mus musculus [7]): Active

Q: Which results are given for `COc1ccc(C(=O)/C=C/c2cc(OC)c(OC)c(OC)c2)cc1/N=C/c1ccccc1Br`?
A: inhibition (RAW264.7 [1]): Active; inhibition (RAW264.7 [2]): Active; Activity [3]: Non-toxic; IC50 (RAW264.7 [4]): 4.8 µM; inhibition (RAW264.7 [5]): Dose-dependent effect

Q: Which inhibition (RAW264.7 [1]) does the source give for `COc1ccccc1/C=C/C(=O)c1ccc(OC)c(/N=C/c2cccc(OC)c2O)c1` here?
A: Active

Q: What about the inhibition (RAW264.7 [2]) of the same molecule?
A: Active

Q: With `COc1ccc(C(=O)/C=C/c2ccccc2C(F)(F)F)cc1/N=C/c1cccc(OC)c1O` as the molecule, how does the inhibition (RAW264.7 [1]) read?
A: Active

Q: What about the inhibition (RAW264.7 [2]) of the same molecule?
A: Active

Q: Which inhibition (RAW264.7 [1]) does the source give for `COc1ccc(C(=O)/C=C/c2cc(OC)c(OC)c(OC)c2)cc1/N=C/c1cccc(OC)c1O` here?
A: Active

Q: And the inhibition (RAW264.7 [2])?
A: Active

Q: What about the Activity [3] of the same molecule?
A: Non-toxic

Q: What about the IC50 (RAW264.7 [5]) of the same molecule?
A: 2.8 µM

Q: And the inhibition (RAW264.7 [5])?
A: Dose-dependent effect

Q: With `CCN(CC)c1ccc(/C=N/c2cc(C(=O)/C=C/c3cc(OC)c(OC)c(OC)c3)ccc2OC)c(O)c1` as the molecule, how does the inhibition (RAW264.7 [2]) read?
A: Active

Q: For `COc1ccc(C(=O)/C=C/c2cc(OC)c(OC)c(OC)c2)cc1/N=C/c1ccc(O)cc1O`, which inhibition (RAW264.7 [2]) is on record?
A: Active

Q: Which results are given for `COc1ccc(C(=O)/C=C/c2cc(OC)c(OC)c(OC)c2)cc1/N=C/c1cccc(O)c1O`?
A: inhibition (Mus musculus [8]): Active; inhibition (Mus musculus [9]): Active; inhibition (RAW264.7 [1]): Active; inhibition (Mus musculus [10]): Active; inhibition (RAW264.7 [2]): Active; inhibition (Mus musculus [6]): Active; Activity [3]: Non-toxic; inhibition (Mus musculus [7]): Active; inhibition (BEAS-2B [11]): Active; inhibition (Mus musculus [12]): Active; inhibition (BEAS-2B [13]): Active; inhibition (BEAS-2B [14]): Active; inhibition (Mus musculus [15]): Active; IC50 (RAW264.7 [4]): 1.8 µM; inhibition (RAW264.7 [5]): Dose-dependent effect; inhibition (BEAS-2B [16]): Active
